# Measurements reported in ChEMBL document CHEMBL5674889, “Enhanced JunD/RSK3 signalling due to loss of BRD4/FOXD3/miR-548d-3p axis determines BET inhibition resistance” (2020).
# The source made the active and inactive calls. The calls are words filed in the database; no cut-off is given here.
# Columns and labels:
# BT-549 [1] = assay: Effect on human JUND-overexpressing BT-549 cells assessed as RSK3 protein expression at 1 uM by Western blot analysis; assay type: functional, cell-based
# In short: (§1)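 RSK3 and JunD were probed by western blot in JUND-knockdown or JUND-overexpressing stable clones and their controls, all selected with puromycin 1.0 μg/ml. Antibodies used at 1:1000.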
# BT-549 [2] = assay: Effect on JUND dependent RPS6KA2 transcription in human JUND-knockdown BT-549 cells assessed reduction in transcription level at 1 uM by ChIP-RT-PCR analysis; assay type: functional, cell-based
# In short: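 ChIP-qPCR used ~1 × 10^6 cross-linked JUND-knockdown or control cells treated with DMSO or 1 μM for 6 h. Immunoprecipitated DNA was quantified by real-time PCR with primers specific to the RPS6KA2 enhancer. Non-specific primers downstream of the gene 3′ end served as control.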
# MDA-MB-231 [3] = assay: Antiproliferative activity in human MDA-MB-231 cells assessed as cell growth in the presence of AZ5104 at 1 uM by CellTiter-Glo luminescent cell viability assay; assay type: functional, cell-based
# In short: (§2)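 BLBC cells seeded at 3000/well, adhered overnight, then exposed to JQ1 (1 μM) with or without an EGFR inhibitor (1 μM) for 48 h; control and RPS6KA2-shRNA clones tested. Viability by CellTiter-Glo luminescence, background-subtracted and normalized to DMSO-treated control; triplicates, mean ± SD, one-way ANOVA against JQ1 alone.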
# BT-549 [4] = assay: Antiproliferative activity in human JUND-overexpressing BT-549 cells assessed as cell viability at 1 uM by CellTiter-Glo luminescent cell viability assay; assay type: functional, cell-based
# In short: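 Stable JUND-knockdown (shRNA, puromycin 1.0 μg/ml selection) or JUND-overexpressing clones and vector controls, seeded 3000 cells/well and adhered overnight, then given DMSO or JQ1 (1 μM) for 48 h. Read-out CellTiter-Glo luminescence normalized to DMSO control; triplicates, mean ± SD, one-way ANOVA.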
# BT-549 [5] = assay: Antiproliferative activity in human BT-549 cells assessed as cell growth in the presence of erlotinib at 1 uM by CellTiter-Glo luminescent cell viability assay; assay type: functional, cell-based; in short: as §2
# MCF7 = assay: Antiproliferative activity in human FOXD3-overexpressing MCF7 cells assessed as cell growth at 1 uM by CCK-8 assay; assay type: functional, cell-based
# MDA-MB-231 [6] = assay: Effect on human BRD4-knockdown MDA-MB-231 cells assessed as miR-548d-3p expression at 1 uM by real-time PCR analysis; assay type: functional, cell-based
# MDA-MB-231 [7] = assay: Induction of apoptosis in human MDA-MB-231 cells at 1 uM by FACS assay; assay type: functional, cell-based
# In short: (§3)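 Stable clones (vector, RSK3-overexpressing or RPS6KA2-knockdown) treated ± JQ1 1 μM. Cells washed twice in PBS, resuspended at 1 × 10^6 cells/ml in binding buffer, stained with Annexin V-FITC and propidium iodide for 10 min at room temperature in the dark, then read by flow cytometry. Three independent experiments; one-way ANOVA.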
# BT-549 [8] = assay: Effect on human RPS6KA2-knockdown BT-549 cells assessed as inhibition tumor sphere formation at 1 uM by Tumor sphere assay; assay type: functional, cell-based
# BT-549 [9] = assay: Antiproliferative activity in human RPS6KA2-knockdown BT-549 cells assessed as cell growth at 1 uM by CCK-8 assay; assay type: functional, cell-based
# MDA-MB-231 [10] = assay: Antiproliferative activity in human RPS6KA2-knockdown MDA-MB-231 cells assessed as inhibited cell growth at 1 uM for 48 hrs by CCK-8 assay; assay type: functional, cell-based
# BT-549 [11] = assay: Antiproliferative activity in human BT-549 cells assessed as cell growth in the presence of miR-548d-3p inhibitor at 1 uM by CCK-8 assay; assay type: functional, cell-based
# In short: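 BLBC cells transfected with miR-548d-3p mimic or inhibitor, with or without JQ1; growth read by CCK-8 assay relative to DMSO-treated control, seeded at 3000/well. Triplicates, mean ± SD, one-way ANOVA.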
# MDA-MB-231 [12] = assay: Induction of apoptosis in human MDA-MB-231 cells in the presence of osimertinib at 1 uM by flow cytometry analysis; assay type: functional, cell-based
# In short: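 Cells given JQ1 and/or osimertinib, then stained with Annexin V-FITC plus propidium iodide (10 min, room temperature, dark; 1 × 10^6 cells/ml in binding buffer after two PBS washes) and analysed by flow cytometry; one-way ANOVA.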
# BT-549 [13] = assay: Cytotoxicity in human RSK3-overexpressing BT-549 cells assessed as cell viability at 1 uM for 48 hrs by CellTiter-Glo luminescent cell viability assay; assay type: functional, cell-based
# In short: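 CellTiter-Glo viability: stable overexpressing or shRNA clones (puromycin 1.0 μg/ml selection) seeded 3000 cells/well, adhered overnight, then exposed to 1 μM for 48 h. Luminescence is background-subtracted and normalised to DMSO-treated control. Triplicates, mean ± SD, one-way ANOVA. MDA-MB-231 cells are kept in DMEM and BT549 in RPMI-1640, each with 10% FBS.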
# MDA-MB-231 [14] = assay: Induction of apoptosis in human MDA-MB-231 cells over expressing RSK3 assessed as necrotic cells at 1 uM by Annexin V-FITC flow cytometric analysis (reference value: 3.51%); assay type: functional; in short: as §3
# MDA-MB-231 [15] = assay: Effect on human JUND-overexpressing MDA-MB-231 cells assessed as RSK3 protein expression at 1 uM by Western blot analysis; assay type: functional, cell-based; in short: as §1
# BT-549 [16] = assay: Antiproliferative activity in human RPS6KA2-knockdown BT-549 cells assessed as inhibited cell growth at 1 uM for 48 hrs by CCK-8 assay; assay type: functional, cell-based
# MDA-MB-231 [17] = assay: Induction of apoptosis in human MDA-MB-231 cells expressing vector control assessed as early apoptotic cells at 1 uM by Annexin V-FITC flow cytometric analysis (reference value: 4.02%); assay type: functional; in short: as §3
# MDA-MB-231 [18] = assay: Induction of apoptosis in human MDA-MB-231 cells over expressing RSK3 assessed as early apoptotic cells at 1 uM by Annexin V-FITC flow cytometric analysis (reference value: 3.85%); assay type: functional; in short: as §3
# MDA-MB-231 [19] = assay: Antiproliferative activity in human MDA-MB-231 cells assessed as inhibited cell growth in the presence of osimertinib at 1 uM for 48 hrs by CCK-8 assay; assay type: functional, cell-based
# In short: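 Cells seeded 3000/well, adhered overnight, treated with JQ1 (1 μM) with or without osimertinib (1 μM) for 48 h; growth by CCK-8 kit, normalized to DMSO-treated control; triplicates, mean ± SD, one-way ANOVA.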
# BT-549 [20] = assay: Antiproliferative activity in human FOXD3-knockdown BT-549 cells co-silenced with shRNA of RPS6KA2 assessed as cell growth at 1 uM by CCK-8 assay; assay type: functional, cell-based
# MDA-MB-231 [21] = assay: Effect on human BRD4-knockdown MDA-MB-231 assessed as decreased luciferase activity at 1 uM for 6 hrs by Luciferase reporter assay; assay type: functional, cell-based
# BT-549 [22] = assay: Effect on human BRD4-knockdown BT-549 cells assessed as miR-548d-3p expression at 1 uM by real-time PCR analysis; assay type: functional, cell-based
# MDA-MB-231 [23] = assay: Effect on human RPS6KA2 transfected MDA-MB-231 cells by measuring luciferase activity at 20 uM by Luciferase reporter assay; assay type: functional, cell-based
# MDA-MB-231 [24] = assay: Induction of apoptosis in human MDA-MB-231 cells expressing vector control assessed as late apoptotic cells at 1 uM by Annexin V-FITC flow cytometric analysis (reference value: 2.4%); assay type: functional; in short: as §3
smiles,measurement,setting,value
Cc1sc2c(c1C)C(c1ccc(Cl)cc1)=N[C@@H](CC(=O)OC(C)(C)C)c1nnc(C)n1-2,Activity,BT-549 [1],Active
same,Activity,BT-549 [2],Active
same,Activity,MDA-MB-231 [3],Active
same,Activity,BT-549 [4],Active
same,Activity,BT-549 [5],Active
same,Activity,MCF7,Active
same,Activity,MDA-MB-231 [6],Active
same,Activity,MDA-MB-231 [7],Active
same,Activity,BT-549 [8],Active
same,Activity,BT-549 [9],Active
same,Activity,MDA-MB-231 [10],Active
same,Activity,BT-549 [11],Active
same,Activity,MDA-MB-231 [12],Active
same,Activity,BT-549 [13],Active
same,Activity,MDA-MB-231 [14],1.67%
same,Activity,MDA-MB-231 [15],Active
same,Activity,BT-549 [16],Active
same,Activity,MDA-MB-231 [17],16.3%
same,Activity,MDA-MB-231 [18],7.14%
same,Activity,MDA-MB-231 [19],Active
same,Activity,BT-549 [20],Active
same,Activity,MDA-MB-231 [21],Active
same,Activity,BT-549 [22],Active
same,Activity,MDA-MB-231 [23],Active
same,Activity,MDA-MB-231 [24],5.48%
